According to ChEMBL document CHEMBL4680081, “Synthesis, photophysical properties and biological evaluation of β-alkylaminoporphyrin for photodynamic therapy” (Bioorg Med Chem, 2016):
Calls of active or inactive are those of the source. The rule behind the calls is not given here.

Key:
[1] = Drug localization in cytoplasm of human HeLa cells at 5 uM incubated for 4 hrs in dark by Hoechst 33342 staining based confocal fluorescence microscopy; format: ADME, subcellular
Method in brief: (§1)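 HeLa cells at 1 × 10^5 cells/mL on poly-L-lysine coverslips for 24 h, then 5 µM drug for 4 h in the dark at 37 °C. Nuclei were stained with Hoechst 33342 for 10 min at 37 °C, and cells fixed in 4% paraformaldehyde at 4 °C for 30 min. Confocal imaging: drug excited at 417 nm, emission 600–700 nm; Hoechst excited at 350 nm, emission 450–500 nm.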

[2] = Induction of singlet oxygen generation in DMF solution assessed as singlet oxygen quantum yield irradiated with 650 nanometer laser light by DPBF-based assay; format: functional
[3] = Absorption property of the compound in DMSO assessed as soret band maximum absorption wavelength by UV-visible spectrophotometric method; format: physicochemical
Method in brief: (§2)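 UV–visible absorption spectra recorded in DMSO at concentrations 1, 2, 4, 6, 8, 10 µM, with the concentration dependence used to follow aggregation.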

[4] = Absorption property of the compound in DMSO assessed as soret band absorption coefficient by UV-visible spectrophotometric method; format: physicochemical; method in brief: as §2
[5] = Absorption property of the compound in DMSO assessed as soret band wavelength molar absorption coefficient by UV-visible spectrophotometric method; format: physicochemical; method in brief: as §2
[6] = Absorption property of the compound in DMSO assessed as Q band wavelength molar absorption coefficient by UV-visible spectrophotometric method; format: physicochemical; method in brief: as §2
[7] = Absorption property of the compound in DMSO assessed as Q band absorption coefficient by UV-visible spectrophotometric method; format: physicochemical; method in brief: as §2
[8] = Absorption property of the compound in DMSO assessed as Q band maximum absorption wavelength by UV-visible spectrophotometric method; format: physicochemical; method in brief: as §2
[9] = Emission property of the compound in DMSO assessed as stokes shift by fluorescence spectrophotometric method; format: physicochemical
Method in brief: (§3)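 Fluorescence spectra recorded on a spectrofluorometer with slits of 1 nm for excitation and 1 or 2 nm for emission.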

HeLa [10] = experiment: Photodynamic antitumor activity against human HeLa cells xenografted in BALB/c nude mouse assessed as reduction in tumor volume at 5 mg/kg, iv followed by laser light irradiation at 100 J/cm2
[11] = Drug localization in nuclear membrane of human HeLa cells at 5 uM incubated for 4 hrs in dark by Hoechst 33342 staining based confocal fluorescence microscopy; format: ADME, cell membranes; method in brief: as §1
[12] = Dark toxicity in human HeLa cells assessed as reduction in cell viability after 24 hrs by MTT assay; format: cell-based
Method in brief: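 HeLa cells in DMEM with 10% FBS (37 °C, 5% CO2) were seeded at 2 × 10^4 cells/well and attached for 24 h. Compound at a range of final concentrations was taken up for 24 h in the dark, cells were washed with PBS and left unirradiated. MTT viability was read 24 h later as % survival normalised to no-drug cells. Triplicate experiments.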

[13] = Emission property of the compound in DMSO assessed as maximum excited state emission wavelength at 4 uM by fluorescence spectrophotometric method; format: physicochemical; method in brief: as §3
HeLa [14] = experiment: Phototoxicity against human HeLa cells assessed as reduction in cell viability preincubated for 24 hrs followed by irradiated with 16 J/cm2 of 650 nanometer laser light measured after 24 hrs by MTT assay; format: functional, cell-based; details: light or radiation study
Method in brief: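 HeLa cells at 2 × 10^4 cells/well were attached for 24 h and given compound at a range of final concentrations for 24 h in the dark. After two PBS washes, cells were irradiated with a 650 nm Nd:YAG laser (doses 0–16 J/cm²). MTT viability was read 24 h later as % survival normalised to no-drug cells. Triplicate experiments.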

[15] = Absorption property of the compound in DMSO assessed as Q band molar attenuation coefficient by UV-visible spectrophotometric method; format: physicochemical; method in brief: as §2
[16] = Emission property of the compound in DMSO assessed as maximum emission wavelength at 4 uM by fluorescence spectrophotometric method; format: physicochemical; method in brief: as §3

| Structure (SMILES) | Drug uptake [1] | Activity [3] [nm] | Activity [4] | Activity [5] [nm] | Activity [6] [nm] | Activity [7] | Activity [8] [nm] | Activity [9] [nm] | Drug uptake [11] | Activity [13] [nm] | Activity [15] | Activity [16] [nm] | Activity [2] | Activity (HeLa [10]) | IC50 at 24 h [12] [µM] | IC50 (HeLa [14]) [µM] |
| --- | --- | --- | --- | --- | --- | --- | --- | --- | --- | --- | --- | --- | --- | --- | --- | --- |
| C1=Cc2nc1c(-c1ccccc1)c1ccc([nH]1)c(-c1ccccc1)c1nc(c(-c3ccccc3)c3ccc([nH]3)c2-c2ccccc2)C(N2CCOCC2)=C1 |  | 417 | 16.08 10^4/M/cm | 522 | 650 | 0.69 10^4/M/cm | 596 | 13 |  | 417 | 0.56 10^4/M/cm | 663 | 0.25 |  | 93.4 | 5.06 |
| C1=Cc2nc1c(-c1ccccc1)c1ccc([nH]1)c(-c1ccccc1)c1nc(c(-c3ccccc3)c3ccc([nH]3)c2-c2ccccc2)C(N2CCCCC2)=C1 |  | 412 | 8.32 10^4/M/cm | 524 | 650 | 0.27 10^4/M/cm | 596 | 19 |  | 412 | 0.16 10^4/M/cm | 669 | 0.19 |  | 110 | 5.56 |
| C1=Cc2nc1c(-c1ccccc1)c1ccc([nH]1)c(-c1ccccc1)c1nc(c(-c3ccccc3)c3ccc([nH]3)c2-c2ccccc2)C(N2CCCC2)=C1 |  | 412 | 14.53 10^4/M/cm | 528 | 664 | 0.44 10^4/M/cm | 601 | 1 |  | 412 | 0.25 10^4/M/cm | 665 | 0.43 |  | 172 | 4.56 |
| COC(C)c1c(C)c2cc3nc(cc4[nH]c(cc5nc(cc1[nH]2)C(C)=C5C(C)O)c(C)c4CCC(=O)O)C(CCC(=O)O)=C3C (centres undefined) |  |  |  |  |  |  |  |  |  |  |  |  | 0.18 |  | 345 | 9.46 |

Continued, in another order:

| Drug uptake [1] | Activity [3] [nm] | Activity [4] | Activity [5] [nm] | Activity [6] [nm] | Activity [7] | Activity [8] [nm] | Activity [9] [nm] | Drug uptake [11] | Activity [13] [nm] | Activity [15] | Activity [16] [nm] | Structure (SMILES) | Activity [2] | Activity (HeLa [10]) | IC50 at 24 h [12] [µM] | IC50 (HeLa [14]) [µM] |
| --- | --- | --- | --- | --- | --- | --- | --- | --- | --- | --- | --- | --- | --- | --- | --- | --- |
| Active | 417 | 13.43 10^4/M/cm | 535 | 668 | 0.68 10^4/M/cm | 603 | 15 | Active | 417 | 0.54 10^4/M/cm | 683 | COc1ccc(-c2c3nc(c(-c4ccc(OC)cc4)c4ccc([nH]4)c(-c4ccc(OC)cc4)c4nc(c(-c5ccc(OC)cc5)c5ccc2[nH]5)C=C4N2CCCC2)C=C3)cc1 | 0.56 | Active | 387 | 4.38 |
|  | 412 | 14.75 10^4/M/cm | 521 | 648 | 0.73 10^4/M/cm | 594 | 17 |  | 412 | 0.67 10^4/M/cm | 665 | Clc1ccc(-c2c3nc(c(-c4ccc(Cl)cc4)c4ccc([nH]4)c(-c4ccc(Cl)cc4)c4nc(c(-c5ccc(Cl)cc5)c5ccc2[nH]5)C=C4N2CCCC2)C=C3)cc1 | 0.2 |  | 81.6 | 6.43 |
|  | 414 | 16.52 10^4/M/cm | 531 | 666 | 0.58 10^4/M/cm | 602 | 4 |  | 414 | 0.34 10^4/M/cm | 671 | Cc1ccc(-c2c3nc(c(-c4ccc(C)cc4)c4ccc([nH]4)c(-c4ccc(C)cc4)c4nc(c(-c5ccc(C)cc5)c5ccc2[nH]5)C=C4N2CCCC2)C=C3)cc1 | 0.54 |  | 280 | 5.33 |
